Measurements taken from ChEMBL document CHEMBL1125186, “GABA-uptake inhibitors: construction of a general pharmacophore model and successful prediction of a new representative” (J Med Chem, 1991).
Blank lines part the entries; values can stand above or below the compound they belong to.

Tests used:
[1] = Dissociation constant was measured by potentiometric titrations; type: physicochemical
Summary of the method: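 pKa determined by potentiometric titration; values are means of at least two determinations.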

[2] = Delta logPoct-cyc; type: ADME; settings: octanol/water
Summary of the method: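 ΔP taken as log Poct minus log Pcyc. Both come from shake-flask partitioning at room temperature against 0.15 M phosphate buffer pH 7.4, with the aqueous phase read spectrophotometrically.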

[3] = Concentration required for 50% inhibition of GABA uptake in rat brain
[4] = Partition coefficient (logP); type: physicochemical; settings: octanol/water
Summary of the method: (§1)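 Conventional shake-flask partitioning at room temperature, 1-octanol or cyclohexane against 0.15 M phosphate buffer pH 7.4. Compound in the aqueous phase quantified spectrophotometrically. Means of at least two determinations.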

[5] = Partition coefficient (logP) (cyclohexane); type: physicochemical; settings: cyclohexane/phosphate buffer pH 7.4; summary of the method: as §1
[6] = I/U is the ratio of zwitterionic (I) to that of unionized […]; type: ADME
Summary of the method: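 Ratio of zwitterionic (I) to un-ionized (U) species calculated by the Wegscheider method.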

Rattus norvegicus = species on record: Rattus norvegicus; assay: Concentration required for 50% inhibition of GABA uptake in rat brain; type: functional
Summary of the method: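 Rat corpus striatum synaptosomes from a 0.32 M sucrose homogenate: 1000g spin, then 20000g pellet, both at 4 °C. Synaptosomes (1 mg protein) incubated 2 min at 37 °C in pH 7.4 Krebs-Ringer phosphate with 0.15 M NaCl, [3H]GABA (25–40 Ci/mmol) and test compound up to 10⁻⁴ M. Stopped by dilution with NaCl-free medium, centrifuged; pellet radioactivity counted. IC50 derived from the concentration range.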

[7] = Dissociation constant was measured as pKa1 by potentiometric titrations

pKa2 [1]: 9.23
delta logP [2]: 1.43
logP [4]: 0.99
logP [5]: -0.43
Ratio [6]: 6000
SMILES: O=C(O)C1CCCN(CCC=C(c2ccccc2)c2ccccc2)C1 (configuration not stated)
pKa [3]: 3.57

IC50 (Rattus norvegicus): 100 µM
SMILES: O=C(O)C1=CCC(CCc2ccccc2)NC1 (configuration not stated)

IC50 (Rattus norvegicus): > 100 µM
SMILES: CCCC1CC=C(C(=O)O)CN1 (configuration not stated)

IC50 (Rattus norvegicus): > 100 µM
SMILES: CCC1CC=C(C(=O)O)CN1 (configuration not stated)

IC50 (Rattus norvegicus): > 100 µM
SMILES: O=C(O)C1=CCC(CCCCc2ccccc2)NC1 (configuration not stated)

IC50 (Rattus norvegicus): 40 µM
SMILES: CC1CC=C(C(=O)O)CN1 (configuration not stated)

IC50 (Rattus norvegicus): 0.1 µM
pKa2 [1]: 9.25
delta logP [2]: 2.71
logP [4]: 0.71
logP [5]: -2
Ratio [6]: 7000
pKa [7]: 3.79
SMILES: Cl.O=C(O)C1=CCC(CCC(c2ccccc2)c2ccccc2)NC1 (configuration not stated)

IC50 (Rattus norvegicus): > 100 µM
SMILES: CN1CC(C(=O)O)=CCC1CCCCc1ccccc1 (configuration not stated)

IC50 (Rattus norvegicus): > 100 µM
SMILES: CCCC1CC=C(C(=O)OCC)CN1 (configuration not stated)

IC50 (Rattus norvegicus): 37 µM
SMILES: CCOC(=O)C1=CCC(CCC(c2ccccc2)c2ccccc2)NC1 (configuration not stated)

IC50 (Rattus norvegicus): > 100 µM
SMILES: CCOC(=O)C1=CCC(CC)NC1 (configuration not stated)
